Measured values of several laboratories.
Compare with care: the assays were run in different laboratories.
Target: Death-associated protein kinase 3 (DAPK3, Homo sapiens, UniProt O43293)

Structure (SMILES) | test | conditions | endpoint | value
Nc1ncnc2occ(-c3ccc(NC(=O)Nc4cc(C(F)(F)F)ccc4F)cc3)c12 | cell-free assay, inhibitor | 20 µM | remaining signal | 7.9%
O=C(Nc1cnn(-c2csc(C(=O)NC3COC3)c2)c1)Nc1c(F)cccc1Cl | enzyme activity, inhibitor | 5 µM | remaining activity | 108%
CCCOc1ccc(OC)c(F)c1C(=O)c1ccc(C(=O)N[C@@H]2CNC[C@H]2NC(=O)c2ccc3[nH]ncc3c2)cc1 | enzyme activity, inhibitor | 10 µM | remaining activity | 40%
Cc1ccc(Nc2nccc(N(C)c3ccc4c(C)n(C)nc4c3)n2)cc1S(N)(=O)=O | enzyme activity, inhibitor | 10 µM | inhibition | -2%
Cc1cnc(NC2CCOCC2)nc1-n1cnc(C(=O)NC(CN)c2cc(F)cc(Cl)c2)c1 (centres unmarked) | enzyme activity, inhibitor, radiometric | 1 µM | remaining activity | 107%
CC(C)(O)[C@H]1CC[C@H](Nc2ccc3ncc(-c4cccc(C(F)(F)F)c4)n3n2)CC1 | enzyme activity, inhibitor | 1 µM | remaining activity | 120%
CN([C@@H]1CCc2c(CC(=O)O)c3ccccc3n2C1)S(=O)(=O)c1ccc(F)cc1 | cell-free assay, competition with immobilised ligand | 1 µM | remaining binding | 87%
CCCS(=O)(=O)Nc1ccc(F)c(C(=O)c2c[nH]c3ncc(-c4ccc(Cl)cc4)cc23)c1F | enzyme activity, inhibitor | 1 µM | inhibition | < 10%
CC(C)(C)c1nc(-c2cccc(NS(=O)(=O)c3c(F)cccc3F)c2F)c(-c2ccnc(N)n2)s1 | enzyme activity, inhibitor, radiometric | 1 µM | remaining activity | 54%
COc1cc(-c2cc(-c3ccc(N4CCNCC4)cc3)cnc2C)cc(OC)c1OC | enzyme activity, inhibitor | 0.1 µM | inhibition | 1%
Cc1ccc(NC(=O)c2ccc(C)c(C(F)(F)F)c2)cc1C#Cc1nn(C2CCC(O)CC2)c2ncnc(N)c12 (centres unmarked) | cell-free assay | 10 µM | remaining signal | 110%
O=c1nc(-c2ccccn2)sc2ccccc12 | binding, competition with immobilised ligand | 1 µM | remaining binding | 91%
Clc1ccc(Nc2nnc(Cc3ccncc3)c3ccccc23)cc1 | cell-free assay | 0.5 µM | remaining signal | 107%
CCCCN(CCCC)C(=O)CN1C[C@H](c2cc(OC)c3c(c2)OCO3)[C@@H](C(=O)O)[C@@H]1CC(C)(C)CCC | cell-free assay, competition with immobilised ligand | 1 µM | remaining binding | 100%
O=C1Nc2ccc(Cl)cc2C1=Cc1cc(Cl)c(O)c(Cl)c1 | cell-free assay | 0.5 µM | remaining signal | 82.3%
O=S(=O)(NC1CCC(c2cc(F)ccc2F)(S(=O)(=O)c2ccc(Cl)cc2)CC1)C(F)(F)F (centres unmarked) | cell-free assay, competition with immobilised ligand | 1 µM | remaining binding | 97%
Cc1ccc(C(=O)Nc2ccc(CN3CCN(C)CC3)c(C(F)(F)F)c2)cc1C#Cc1cnc2cccnn12 | enzyme activity, inhibitor | 23.5 nM | remaining activity | 99%
CSc1cccnc1N1CCN(Cc2nc3ccccc3[nH]2)CC1 | cell-free assay, competition with immobilised ligand | 1 µM | remaining binding | 100%
C#Cc1cccc(Nc2ncnc3cc(OCCOC)c(OCCOC)cc23)c1 | cell-free assay | 0.5 µM | remaining signal | 95.4%
C[C@H](c1cccc(C#N)c1)n1cc(Cl)cc(C(N)=O)c1=N | cell-free assay, competition with immobilised ligand | 1 µM | remaining binding | 100%
COc1cc2ncnc(Nc3ccc(Oc4ccccc4)cc3C)c2cc1OC | enzyme activity, inhibitor | 1 µM | inhibition | -4%
C[C@H](c1ccc(F)cc1)N(Cc1cccc(C(=O)O)c1)C(=O)c1cnc2ccccc2c1 | cell-free assay, competition with immobilised ligand | 1 µM | remaining binding | 100%
N#CCCc1ccc2c(c1)-c1[nH]c3ccc([N+](=O)[O-])cc3c1CC(=O)N2 | cell-free assay | 0.5 µM | remaining signal | 99.3%
